≈ marks a conversion by molar mass, not a printed value.
Experiments:
Phosphomannomutase 2 = biological target: T1, Phosphomannomutase 2 (Homo sapiens, UniProt O15305); experiment: Inhibition of human purified PMM2
T1 sequence (O15305 whole entry): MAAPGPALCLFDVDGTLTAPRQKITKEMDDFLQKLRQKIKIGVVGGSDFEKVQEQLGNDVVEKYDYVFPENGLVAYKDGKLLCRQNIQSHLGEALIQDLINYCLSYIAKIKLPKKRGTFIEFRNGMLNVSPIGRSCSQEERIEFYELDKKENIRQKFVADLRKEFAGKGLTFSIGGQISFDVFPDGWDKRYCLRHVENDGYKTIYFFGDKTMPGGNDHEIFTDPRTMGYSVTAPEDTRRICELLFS

[1] = Solubility of the compound at pH 7.4; assay type: physicochemical; conditions: buffer
[2] = Metabolic stability of the compound in mouse plasma assessed as compound remaining at 10 uM after 3 hrs by LC/MS/MS analysis; assay type: ADME, cell-free; conditions: read-out: Stability
Outline: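 Fresh mouse plasma with test article at 10 μM, run in duplicate at 37 °C. Sampled at t=0 and t=3 h; % parent remaining quantified by LC/MS/MS.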

Liver = experiment: Metabolic stability of the compound in rat liver S9 fraction at 10 uM after 2 hrs by LCMS analysis in presence of GSH transferase; assay type: ADME, subcellular; conditions: s9, 2 h
Outline: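 The reaction was quenched by acetonitrile precipitation, and the supernatant was dried and reconstituted. Positive-ion electrospray LCMS tracked parent compound and GSH conjugates. Run in triplicate, with diclofenac as positive control.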

[3] = Metabolic stability of the compound in mouse liver microsomes assessed as compound remaining at 10 uM after 1 hr by LC/MS/MS analysis; assay type: ADME, Microsome; conditions: read-out: Stability
Outline: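 Mouse liver microsomes at 0.5 mg/ml, test article at 10 μM, duplicate, 37 °C. Aliquots at t=0 and t=1 h; % parent remaining by LC/MS/MS. Positive control phenacetin conversion to acetaminophen; negative control NADPH-deficient mixture.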

HeLa = experiment: Cytotoxicity against human HeLa cells at 12.5 to 100 uM after 2 hrs; assay type: cell-based
Outline: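 HeLa cells at 70% confluency were preincubated with compound for 2 h at 37°C. They were then labelled with 50 μCi/mL ³H-mannose and 5 μCi/mL ³⁵S-Met/Cys for 1 h at 37°C, washed, and lysed in 10 mM Tris pH 7.4 with 1% NP-40. Proteins were precipitated with 10% TCA. ³⁵S incorporation read protein synthesis and toxicity; DMSO-treated cells served as the reference.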

[4] = Cmax in C57BL/6 mouse at 20 mg/kg, po; assay type: ADME, organism-based; set-up: dose 20 mg/kg, route oral; conditions: in vivo
Outline: (§1)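 C57BL/6 mice, n=3 per dose, given single oral dose of 20 mg/kg (5 mg/kg IV arm run in parallel). Animals sacrificed for blood at 0.5, 1, 2, 4 and 6 hr after oral dosing; plasma separated by centrifugation, stored at -20°C, extracted with 2-fold excess acetonitrile, vortexed 3 min, centrifuged 15 min (7500g), supernatant quantified by LCMS.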

[5] = AUC (0 to t) in C57BL/6 mouse at 20 mg/kg, po; assay type: ADME, organism-based; set-up: dose 20 mg/kg, route oral; conditions: plasma; outline: as §1
[6] = Half life in C57BL/6 mouse at 20 mg/kg, po; assay type: ADME, organism-based; set-up: dose 20 mg/kg, route oral; conditions: in vivo
Outline: (§2)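 C57BL/6 mice, n=3 per dose, dosed 5 mg/kg IV and 20 mg/kg PO. Blood collected at PO 0.5, 1, 2, 4, 6 hr and IV 10 min, 0.5, 1, 2, 4, 6 hr. Plasma separated by centrifugation, stored at -20°C, extracted with 2-fold excess acetonitrile (vortex 3 min, 15 min at 7500g), supernatant analysed by LCMS.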

Mus musculus = experiment: Oral bioavailability in C57BL/6 mouse at 20 mg/kg; assay type: ADME, organism-based; conditions: in vivo; outline: as §2
in vivo = conditions: C57BL/6, mouse, po, 20 mg/kg
[7] = biological target: T2, Mannose-6-phosphate isomerase (Homo sapiens, UniProt P34949); experiment: Inhibition of human purified phosphomannose isomerase
T2 sequence (P34949 whole entry): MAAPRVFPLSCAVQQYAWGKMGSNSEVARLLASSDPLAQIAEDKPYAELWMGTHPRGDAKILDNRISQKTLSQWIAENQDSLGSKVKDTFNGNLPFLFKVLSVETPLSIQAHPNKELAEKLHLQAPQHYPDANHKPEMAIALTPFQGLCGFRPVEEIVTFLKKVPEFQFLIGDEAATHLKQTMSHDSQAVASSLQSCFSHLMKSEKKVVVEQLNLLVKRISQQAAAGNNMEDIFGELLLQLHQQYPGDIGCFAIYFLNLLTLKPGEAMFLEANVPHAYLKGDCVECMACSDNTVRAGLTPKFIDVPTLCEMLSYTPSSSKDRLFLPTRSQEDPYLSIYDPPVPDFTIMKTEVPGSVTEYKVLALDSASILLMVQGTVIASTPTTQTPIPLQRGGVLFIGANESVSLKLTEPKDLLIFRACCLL

[8] = Inhibition of human purified phosphomannose isomerase

| SMILES | IC50 (Phosphomannomutase 2) | IC50 [7] | also measured |
| --- | --- | --- | --- |
| Cc1cccc(-n2sc3ccccc3c2=O)c1 | > 20 µM | – | – |
| O=c1c2cc(F)ccc2sn1-c1cccc(F)c1 | > 20 µM | – | – |
| O=c1c2cc(F)ccc2sn1-c1ccccc1 | > 80 µM | – | solubility [1]: 3.8 µg/mL (≈ 15.5 µM); remaining at 3 h, 10 µM [2]: 99%; Stability (Liver): Stable; remaining at 1 h, 10 µM [3]: 85%; Activity (HeLa): Non-toxic; Cmax [4]: 162 nM; AUC(0-t) [5]: 0.305 µM·h; half-life [6]: 1.3 h; F (Mus musculus): 35%; Tmax (in vivo): 0.75 h |
| O=c1c2cc(F)ccc2sn1-c1ccc(Cl)cc1 | > 20 µM | – | – |
| COc1cccc(-n2sc3ccccc3c2=O)c1 | > 10 µM | – | – |
| Cc1ccccc1-n1sc2cc(F)ccc2c1=O | > 20 µM | – | – |
| O=c1c2ccccc2sn1-c1ccc(C(F)(F)F)cc1 | > 20 µM | > 20 µM | – |
| Cc1ccc(C)c(-n2sc3ccccc3c2=O)c1 | – | 6.6 µM | – |
| O=c1c2cc(F)ccc2sn1-c1ccccc1F | > 20 µM | – | – |
| O=c1c2ccccc2sn1-c1cccc(I)c1 | > 20 µM | – | – |
| O=c1c2cc(F)ccc2sn1-c1ccc(F)cc1 | > 80 µM | – | – |
| O=c1c2ccccc2sn1-c1cccc(Cl)c1 | > 20 µM | – | – |
| CN(C)c1cccc(-n2sc3ccccc3c2=O)c1 | > 20 µM | – | – |
| CN(C)c1ccc(-n2sc3ccccc3c2=O)cc1 | 13.3 µM | 1.9 µM | – |
| O=c1c2ccccc2sn1-c1ccc2ccccc2c1 | > 20 µM | – | – |
| CC(C)(C)c1ccc(-n2sc3ccccc3c2=O)cc1 | > 20 µM | – | solubility [1]: 2.5 µg/mL (≈ 8.82 µM); remaining at 3 h, 10 µM [2]: 10%; remaining at 1 h, 10 µM [3]: 62%; Activity (HeLa): Non-toxic |
| NC(=O)C1(NC(=O)CCCOc2ccc(Cl)cc2Cl)Cc2ccccc2C1 | – | – | IC50 [8]: 40 µM |
| Cc1ccc(C)c(-n2sc3ccc(F)cc3c2=O)c1 | – | – | solubility [1]: 11 µg/mL (≈ 40.2 µM); remaining at 1 h, 10 µM [3]: 81% |
| O=c1c2ccccc2sn1-c1ccc(Cl)cc1 | > 20 µM | – | – |
| NC(=O)C1(NC(=O)CCCNc2ccc(Cl)cc2Cl)Cc2ccccc2C1 | – | 50 µM | – |
| Cc1ccc(C)c(-n2sc3cc(F)ccc3c2=O)c1 | – | 1 µM | solubility [1]: 22.5 µg/mL (≈ 82.3 µM); remaining at 3 h, 10 µM [2]: 48%; remaining at 1 h, 10 µM [3]: 82.3% |
| O=c1c2ccccc2sn1-c1cccc(C(F)(F)F)c1 | 13.9 µM | – | – |
| NC(=O)C1(NC(=O)CCCSc2ccc(Cl)cc2Cl)Cc2ccccc2C1 | – | 14 µM | – |
| Cc1ccc(-n2sc3ccccc3c2=O)cc1 | > 20 µM | 5.2 µM | – |
| O=C1c2ccccc2SC1c1ccccc1 (stereo not drawn) | – | > 10 µM | – |
| CCOC(=O)c1ccc(-n2sc3ccccc3c2=O)cc1 | > 20 µM | – | – |
| Cc1ccc(C)c(N2Cc3ccccc3C2=O)c1 | – | > 10 µM | – |

Reference: ChEMBL document CHEMBL1772943, “Potent, selective, and orally available benzoisothiazolone phosphomannose isomerase inhibitors as probes for congenital disorder of glycosylation Ia” (J Med Chem, 2011)
